The text below walks through data of ChEMBL document CHEMBL1177685, “Novel structure-activity relationships and selectivity profiling of cage dimeric 1,4-dihydropyridines as multidrug resistance (MDR) modulators” (Bioorg Med Chem, 2010).

Holding throughout (assay type): cell-based
In data set [1] the target is T1, Broad substrate specificity ATP-binding cassette transporter ABCG2 (Homo sapiens, UniProt Q9UNQ0).
T1 sequence (Q9UNQ0 whole entry): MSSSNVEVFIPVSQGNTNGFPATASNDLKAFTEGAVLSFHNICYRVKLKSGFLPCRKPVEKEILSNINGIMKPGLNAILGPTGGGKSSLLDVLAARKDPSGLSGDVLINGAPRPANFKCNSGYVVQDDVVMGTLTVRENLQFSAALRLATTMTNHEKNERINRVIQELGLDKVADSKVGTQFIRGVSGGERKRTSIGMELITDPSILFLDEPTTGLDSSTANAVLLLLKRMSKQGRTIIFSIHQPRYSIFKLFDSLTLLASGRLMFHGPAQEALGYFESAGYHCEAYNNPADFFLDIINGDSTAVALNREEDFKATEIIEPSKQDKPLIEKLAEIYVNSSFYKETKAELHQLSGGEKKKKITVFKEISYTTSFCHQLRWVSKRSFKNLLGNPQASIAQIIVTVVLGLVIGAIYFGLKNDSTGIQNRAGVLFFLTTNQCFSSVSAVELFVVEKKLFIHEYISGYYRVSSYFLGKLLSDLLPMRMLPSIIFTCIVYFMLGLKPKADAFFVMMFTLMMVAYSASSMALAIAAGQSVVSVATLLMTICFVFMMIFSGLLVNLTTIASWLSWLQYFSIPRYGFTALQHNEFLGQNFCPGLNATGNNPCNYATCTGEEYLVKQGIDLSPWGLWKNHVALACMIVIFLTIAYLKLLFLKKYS
The experiment in a line: Inhibition of BCRP expressed in human EPG-257RNOV cells at 1 uM relative to control. The method, boiled down:
(§1)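 BCRP-overexpressing EPG85-257RNOV gastric carcinoma cells (kept in medium with mitoxantrone 0.2 µg/mL), 0.5×10^6 cells/mL, exposed to inhibitor 20 min at 37 °C. Mitoxantrone (20 µM final) then added for 60 min at 37 °C. Cells trypsinized, washed in ice-cold PBS, 10,000 events read by flow cytometry (488 nm excitation, 670 nm filter). R = treated/untreated fluorescence quotient, divided by the same quotient in parental EPG85-257P.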

Data set [2] addresses T1, Broad substrate specificity ATP-binding cassette transporter ABCG2. The experiment in a line: Inhibition of BCRP expressed in human EPG-257RNOV cells at 0.1 uM relative to control. The method, boiled down: as §1
Data set [3] concerns L5178Y. The data set can be described thus: Inhibition of Pgp expressed in mouse L5178Y cells at 10 uM relative to control. The procedure, abridged:
(§2)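 L5178Y mouse T lymphoma cells transduced with human mdr1 retrovirus (colchicine-selected) and parental L5178Y, 2×10^6/mL in serum-free McCoy's 5A, preincubated with inhibitor 10 min at rt. Rhodamine 123 (5.2 µM final) added for 20 min at 37 °C. Cells washed twice, resuspended in PBS, 1×10^4 cells read by flow cytometry. R = treated/untreated fluorescence ratio, divided by the parental-line ratio.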

Data set [4] has as its target ATP-binding cassette sub-family C member 2 (Homo sapiens, UniProt Q92887). The data set can be described thus: Inhibition of MRP2 expressed in human A2780 cells at 10 uM relative to control. The note with it: a2780, 10 µM. The method, boiled down: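 Cisplatin-induced A2780RCIS ovarian cells (maintained with cisplatin 10 ng/mL) and parental A2780P were seeded for 24 h, given fresh medium with inhibitor for 20 min at 37 °C, then carboxyfluorescein diacetate (2 µM final) for 40 min at 37 °C. After ice-cold PBS washes, 10,000 events were read by flow cytometry (488 nm excitation, 530 nm filter). MRP2 value = A2780RCIS uptake minus the MRP1-specific uptake in A2780P.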

The subject of data set [5] is L5178Y. The experiment in a line: Inhibition of Pgp expressed in mouse L5178Y cells at 1 uM relative to control. The procedure, abridged:
as §2

The target of data set [6] is Multidrug resistance-associated protein 1 (Homo sapiens, UniProt P33527). The experiment in a line: Inhibition of MRP1 expressed in human A2780 cells at 10 uM relative to control. The note with it: a2780, 10 µM.
Chain of Multidrug resistance-associated protein 1 (P33527 whole entry): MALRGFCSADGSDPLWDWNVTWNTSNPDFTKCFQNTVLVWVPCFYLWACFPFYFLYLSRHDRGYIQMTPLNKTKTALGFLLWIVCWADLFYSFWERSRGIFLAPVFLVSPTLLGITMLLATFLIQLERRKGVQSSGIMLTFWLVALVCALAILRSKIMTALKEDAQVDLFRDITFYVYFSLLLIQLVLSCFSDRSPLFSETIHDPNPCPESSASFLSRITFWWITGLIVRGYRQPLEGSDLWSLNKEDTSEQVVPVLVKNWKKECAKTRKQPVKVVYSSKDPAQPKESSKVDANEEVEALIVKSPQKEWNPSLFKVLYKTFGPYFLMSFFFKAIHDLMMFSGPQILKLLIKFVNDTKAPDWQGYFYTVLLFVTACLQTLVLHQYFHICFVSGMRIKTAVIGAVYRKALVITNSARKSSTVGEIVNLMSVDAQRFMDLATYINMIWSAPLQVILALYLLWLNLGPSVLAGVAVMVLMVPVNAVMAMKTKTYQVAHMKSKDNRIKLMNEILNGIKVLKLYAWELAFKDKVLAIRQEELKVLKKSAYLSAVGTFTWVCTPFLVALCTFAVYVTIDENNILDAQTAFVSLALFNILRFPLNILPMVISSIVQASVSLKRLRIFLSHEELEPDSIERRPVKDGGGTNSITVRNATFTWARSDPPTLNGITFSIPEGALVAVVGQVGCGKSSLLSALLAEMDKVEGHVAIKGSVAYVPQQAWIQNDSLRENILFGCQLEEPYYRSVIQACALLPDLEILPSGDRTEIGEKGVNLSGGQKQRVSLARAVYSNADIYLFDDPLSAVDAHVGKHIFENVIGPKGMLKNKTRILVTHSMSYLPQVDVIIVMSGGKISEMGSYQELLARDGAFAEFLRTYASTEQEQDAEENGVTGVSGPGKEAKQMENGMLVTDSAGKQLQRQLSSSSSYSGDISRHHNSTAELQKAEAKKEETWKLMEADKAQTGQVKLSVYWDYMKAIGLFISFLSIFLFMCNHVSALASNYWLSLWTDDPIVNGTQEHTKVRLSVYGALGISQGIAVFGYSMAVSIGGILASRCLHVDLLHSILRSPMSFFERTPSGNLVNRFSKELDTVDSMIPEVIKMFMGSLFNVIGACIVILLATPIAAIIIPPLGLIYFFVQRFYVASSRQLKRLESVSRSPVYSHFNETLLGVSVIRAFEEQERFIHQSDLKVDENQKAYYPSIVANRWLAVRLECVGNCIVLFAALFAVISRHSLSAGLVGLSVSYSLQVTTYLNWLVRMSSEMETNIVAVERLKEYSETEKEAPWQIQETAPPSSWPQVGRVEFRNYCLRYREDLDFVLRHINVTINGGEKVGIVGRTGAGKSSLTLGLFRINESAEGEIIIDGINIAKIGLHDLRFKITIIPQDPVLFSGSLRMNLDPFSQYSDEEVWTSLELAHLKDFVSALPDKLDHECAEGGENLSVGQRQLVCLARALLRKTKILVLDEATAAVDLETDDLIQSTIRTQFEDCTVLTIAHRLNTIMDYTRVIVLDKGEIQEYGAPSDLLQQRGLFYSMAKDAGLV

Each structure is given as a SMILES string.

Chain of ATP-binding cassette sub-family C member 2 (Q92887 whole entry): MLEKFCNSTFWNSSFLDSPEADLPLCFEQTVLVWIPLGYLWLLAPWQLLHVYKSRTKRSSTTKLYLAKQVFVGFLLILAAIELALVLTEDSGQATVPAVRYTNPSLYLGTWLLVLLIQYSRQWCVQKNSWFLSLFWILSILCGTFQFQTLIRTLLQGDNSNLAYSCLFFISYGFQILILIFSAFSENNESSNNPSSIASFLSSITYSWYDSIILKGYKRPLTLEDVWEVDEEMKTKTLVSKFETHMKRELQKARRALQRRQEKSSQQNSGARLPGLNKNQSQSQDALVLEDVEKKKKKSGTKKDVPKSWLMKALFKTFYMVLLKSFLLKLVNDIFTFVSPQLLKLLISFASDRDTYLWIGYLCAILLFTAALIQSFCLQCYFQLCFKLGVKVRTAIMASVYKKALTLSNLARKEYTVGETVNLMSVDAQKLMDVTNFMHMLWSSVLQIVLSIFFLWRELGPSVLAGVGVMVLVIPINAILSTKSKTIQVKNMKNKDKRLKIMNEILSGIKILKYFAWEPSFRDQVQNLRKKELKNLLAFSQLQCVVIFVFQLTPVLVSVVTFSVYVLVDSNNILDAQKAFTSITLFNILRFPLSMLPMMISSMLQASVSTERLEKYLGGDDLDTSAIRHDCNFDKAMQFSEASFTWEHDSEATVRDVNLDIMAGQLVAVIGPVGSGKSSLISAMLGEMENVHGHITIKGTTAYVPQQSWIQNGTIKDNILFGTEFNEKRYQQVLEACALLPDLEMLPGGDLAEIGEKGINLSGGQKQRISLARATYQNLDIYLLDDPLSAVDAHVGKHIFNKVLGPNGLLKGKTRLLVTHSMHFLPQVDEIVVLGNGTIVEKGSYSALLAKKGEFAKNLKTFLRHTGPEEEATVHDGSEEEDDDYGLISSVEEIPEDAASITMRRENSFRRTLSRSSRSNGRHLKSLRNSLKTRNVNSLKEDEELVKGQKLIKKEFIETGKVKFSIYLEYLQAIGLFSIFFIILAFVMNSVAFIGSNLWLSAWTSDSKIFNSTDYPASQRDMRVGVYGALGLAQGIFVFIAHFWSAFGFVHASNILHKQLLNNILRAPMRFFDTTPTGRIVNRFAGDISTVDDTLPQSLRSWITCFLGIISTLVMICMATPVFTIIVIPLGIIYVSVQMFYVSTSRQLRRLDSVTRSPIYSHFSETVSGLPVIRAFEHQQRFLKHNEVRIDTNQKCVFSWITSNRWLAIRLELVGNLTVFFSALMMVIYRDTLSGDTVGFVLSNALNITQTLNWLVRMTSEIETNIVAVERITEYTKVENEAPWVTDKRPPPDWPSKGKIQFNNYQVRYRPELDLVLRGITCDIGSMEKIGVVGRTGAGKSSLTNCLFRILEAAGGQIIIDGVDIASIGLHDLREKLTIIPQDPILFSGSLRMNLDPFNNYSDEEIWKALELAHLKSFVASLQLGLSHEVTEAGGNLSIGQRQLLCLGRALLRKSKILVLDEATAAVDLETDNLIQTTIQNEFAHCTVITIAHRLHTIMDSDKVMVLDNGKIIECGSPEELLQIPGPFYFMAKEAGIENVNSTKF

For `COc1ccc(CN2C3[C@]4(CO)C5N(Cc6ccc(OC)cc6)C6[C@@](CO)(C2[C@]6(CO)[C@H]4c2ccccc2)[C@H](c2ccccc2)[C@@]35CO)cc1`, the Ratio in data set [1] is 3.2; in data set [2], 1.2; in data set [3] it was 13; in data set [4] it was 1.1; in data set [5], 3.5; in data set [6], 3.4.
`OC[C@]12C3N(Cc4ccccc4)C4[C@@]5(CO)C(N(Cc6ccccc6)C1[C@]3(CO)[C@@H]5c1ccc(OCc3ccccc3)cc1)[C@]4(CO)[C@@H]2c1ccc(OCc2ccccc2)cc1`: the Ratio in data set [1] amounted to 3.5; in data set [2] it was 1.4; in data set [3], 47; in data set [4] it was 1.56; in data set [5], 3.3; in data set [6], 1.
For the compound `OC[C@]12C3N(Cc4ccc(OCc5ccccc5)cc4)C4[C@@]5(CO)C(N(Cc6ccc(OCc7ccccc7)cc6)C1[C@]3(CO)[C@@H]5c1ccccc1)[C@]4(CO)[C@@H]2c1ccccc1`, the Ratio in data set [1] turned out to be 1.2; in data set [3], 28; in data set [4], 0.75; in data set [5], 2.3; in data set [6], 2.5.
On to `OC[C@]12C3N(Cc4ccccc4)C4[C@@]5(CO)C(N(Cc6ccccc6)C1[C@]3(CO)[C@@H]5c1ccc(O)cc1)[C@]4(CO)[C@@H]2c1ccc(O)cc1`, for which the Ratio came to 1.5 in data set [1]; 1.5 in data set [3]; 0.63 in data set [4]; 1.3 in data set [5]; 1.8 in data set [6].
On to `OC[C@]12C3N(Cc4ccncc4)C4[C@@]5(CO)C(N(Cc6ccncc6)C1[C@]3(CO)[C@@H]5c1ccccc1)[C@]4(CO)[C@@H]2c1ccccc1`, for which the Ratio in data set [1] worked out at 1.3; in data set [3], 1.1; in data set [4], 0.8; in data set [5], 1.5; in data set [6] it was 1.2.
Turning to `OC[C@]12C3N(Cc4ccccc4)C4[C@@]5(CO)C(N(Cc6ccccc6)C1[C@]3(CO)[C@@H]5c1cccc(OCc3ccccc3)c1)[C@]4(CO)[C@@H]2c1cccc(OCc2ccccc2)c1`, the Ratio is 2.8 in data set [1]; 1.3 in data set [2]; 125 in data set [3]; 0.97 in data set [4]; 65 in data set [5]; 1.9 in data set [6].
Take `OC[C@]12C3N(Cc4ccc(O)cc4)C4[C@@]5(CO)C(N(Cc6ccc(O)cc6)C1[C@]3(CO)[C@@H]5c1ccccc1)[C@]4(CO)[C@@H]2c1ccccc1`: the Ratio in data set [1] was found to be 1.1; in data set [3], 3.3; in data set [4] it was 0.82; in data set [5], 1.5; in data set [6], 1.6.
On to `COc1ccc2c(c1)c(CC(=O)O)c(C)n2C(=O)c1ccc(Cl)cc1` [INDOMETHACIN], for which the Ratio in data set [4] turned out to be 0.75; in data set [6], 4.1.
With `OC[C@]12C3N(Cc4cccnc4)C4[C@@]5(CO)C(N(Cc6cccnc6)C1[C@]3(CO)[C@@H]5c1ccccc1)[C@]4(CO)[C@@H]2c1ccccc1`, the Ratio in data set [3] was determined as 1.1; in data set [4], 0.9; in data set [5], 1.2; in data set [6], 1.1.
`OC[C@]12C3N(Cc4ccccc4)C4[C@@]5(CO)C(N(Cc6ccccc6)C1[C@]3(CO)[C@@H]5c1ccccc1)[C@]4(CO)[C@@H]2c1ccccc1`: the Ratio in data set [1] turned out to be 1.9; in data set [2] it was 1.1; in data set [3] it was 29; in data set [4] it was 1.02; in data set [5] it was 4.1; in data set [6] it was 2.3.
`OC[C@]12C3N(Cc4cccc(OCc5ccccc5)c4)C4[C@@]5(CO)C(N(Cc6cccc(OCc7ccccc7)c6)C1[C@]3(CO)[C@@H]5c1ccccc1)[C@]4(CO)[C@@H]2c1ccccc1`: the Ratio in data set [1] is 4.2; in data set [2], 1.5; in data set [3], 205; in data set [4], 0.97; in data set [5], 117; in data set [6], 2.8.
Regarding `COc1ccc(CN2C3[C@]4(CO)C5N(Cc6ccc(OC)cc6)C6[C@@](CO)(C2[C@]6(CO)[C@H]4c2ccc(OC)cc2)[C@H](c2ccc(OC)cc2)[C@@]35CO)cc1`, the Ratio in data set [1] was determined as 6.1; in data set [2] it was 1.5; in data set [3], 46; in data set [4] it was 1.25; in data set [5], 3.1; in data set [6], 4.8.
Turning to `OC[C@]12C3N(Cc4ccccc4)C4[C@@]5(CO)C(N(Cc6ccccc6)C1[C@]3(CO)[C@@H]5c1ccncc1)[C@]4(CO)[C@@H]2c1ccncc1`, the Ratio in data set [1] came to 1.2; in data set [3], 7.7; in data set [4], 0.74; in data set [5] it was 2.4; in data set [6], 2.2.
As to `OC[C@]12C3N(Cc4ccccc4)C4[C@@]5(CO)C(N(Cc6ccccc6)C1[C@]3(CO)[C@@H]5c1cccc(O)c1)[C@]4(CO)[C@@H]2c1cccc(O)c1`, the Ratio in data set [1] worked out at 1.1; in data set [3] it was 3; in data set [4] it was 1.05; in data set [5], 1.2; in data set [6], 1.3.
Take `COc1ccc2c3c([nH]c2c1)[C@H](C=C(C)C)N1C(=O)[C@@H]2CCCN2C(=O)[C@@H]1C3` [FUMITREMORGIN]: the Ratio in data set [1] is on record as 6; in data set [2] it was 1.9.
